Rows were chosen to be rich in hits. Some 1.9% of all compounds tested hit in one or more screens of this group.
UHRF1 MBD2 ctr = blocks human UHRF1 binding to methylated DNA. Q96T88. UHRF1 binding to methylated oligo, TR-FRET. inhibition, % at 4.4 µM. 370,000 compounds, 0.75% hits. AID 687016;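 also: UHRF1 SRA domain binding a hemimethylated CpG hairpin DNA probe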
MBD2 DNA inh = blocks human MBD2 binding to methylated DNA | inhibition, % at 4.4 µM | AID 686964 | TR-FRET, MBD2 binding to methylated oligonucleotide | Q9UBB5 | 370,000 compounds, 0.31% hits; in the data active = inhibition above about 13%
LEDGF integ inh = blocks HIV-1 LEDGF/p75-dependent DNA integration; TR-FRET IN-LEDGF/p75 DNA integration, Eu/Cy5; inhibition, % at 3.7 µM; 370,000 compounds, 0.64% hits; AID 743269;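 active = inhibition above the screen-wide mean plus 3 SD, cut at about 13% in these data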;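 also: signal is the Cy5 over europium emission ratio at 671 and 618 nm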
TDP2 absorb = blocks human TDP2 phosphodiesterase activity. O95551. recombinant TDP2, T5PNP hydrolysis, p-nitrophenol absorbance 415 nm. inhibition, % at 12.8 µM. 370,000 compounds, 0.34% hits. AID 720702;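 active = inhibition above the mean of all tested compounds plus 3 SD, set per campaign, cut at about 25% in these data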
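Test system: Human TDP2 enzyme | Reagent: 5 mM T5PNP | Compound dosing: 12.8 µM single point, 1% DMSO | Incubation: Enzyme reaction with compound for 2 h at 37 °C | Technique: p-Nitrophenol epi absorbance | Read-out: % inhibition relative to enzyme-containing and enzyme-free wells | Benchmarks: High control without enzyme, low control DMSO plus TDP2 | Replicates: Singlicate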
Rin1 Abl inh = blocks binding of human Rin1 to Abl. P00519+Q13671. TR-FRET Rin1/Abl binding, biochemical. inhibition, % at 7.35 µM. 360,000 compounds, 0.4% hits. AID 588664; in the data active = inhibition above about 5%, passing the limit was not always enough
UHRF1 DNA bind = UHRF1 methyl-oligo binding inhibition as MBD2 counter-screen | shares compounds with MBD2 DNA inh | UHRF1 binding to methylated oligonucleotide, TR-FRET | inhibition, % at 4.4 µM | 1,000 compounds, 25% hits;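 also: UHRF1 SRA domain binding a labeled hemimethylated CpG hairpin DNA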
MBD2 DBD conf = confirmation of human MBD2-DBD methylated oligonucleotide binding inhibitors; shares compounds with MBD2 DNA inh; 1,000 compounds, 26% hits; TR-FRET MBD2-DBD binding to methylated oligonucleotide; inhibition, % at 4.4 µM; in the data active = inhibition above about 14%
Each line names hits and unclear results; the compound was inactive in the other large screens (follow-up assays come after a bar, where shown). Rule as the data show it, unless noted: active = inhibition above about 21%; inactive = the rest.

Cc1ccccc1NC(=O)Cc1nc(COC(=O)CC(C)c2ccccc2)cs1 (configuration not stated)	MBD2 DNA inh 20 | UHRF1 DNA bind inactive | MBD2 DBD conf inactive
CCOc1ccc(CCN2C(=O)C(=O)N([C@@H](CC(C)C)CN3CCC[C@H]3CN3C(=O)C(=O)NC[C@@H]3CC(C)C)C[C@@H]2Cc2ccc(O)cc2)cc1	UHRF1 MBD2 ctr 22, MBD2 DNA inh 16 (no result: Rin1 Abl inh) | UHRF1 DNA bind inactive | MBD2 DBD conf inactive
CCC(=O)N1Cc2cc(C(=O)NCC(F)(F)F)nc(-c3cccc(-c4cncnc4)c3)c2[C@H]1CCO	UHRF1 MBD2 ctr 26, MBD2 DNA inh 14 (no result: Rin1 Abl inh) | UHRF1 DNA bind inactive | MBD2 DBD conf inactive
COC(=O)[C@]12C[C@H](CC(=O)N3CCCC3)C(=O)N(Cc3cccc4ccccc34)C1=C[C@H](COCc1ccccc1)O[C@@H]2C	none (no result: Rin1 Abl inh)
CCN1C(=O)CC(N2CCC(C(=O)N3CCOCC3)CC2)C1=O (configuration not stated)	UHRF1 MBD2 ctr 23, MBD2 DNA inh 15 | UHRF1 DNA bind inactive | MBD2 DBD conf inactive
CN(C)/C=C1\N=C(c2ccc(Cl)cc2Cl)OC1=O	MBD2 DNA inh 16 | UHRF1 DNA bind inactive | MBD2 DBD conf inactive
CCN(CC)C(=O)[C@H]1C[C@H](CC(=O)NCCC2=CCCCC2)C(=O)N2CCc3c([nH]c4cc(CCC(=O)N(C)C)ccc34)[C@]12C	none
COc1ccc(CCNC(=O)c2cc(-c3ccco3)nc3ccccc23)cc1	UHRF1 MBD2 ctr 21, MBD2 DNA inh 17 (no result: Rin1 Abl inh) | UHRF1 DNA bind inactive | MBD2 DBD conf inactive
COc1cc(N)c(C(=O)c2nccc3cc(OC)c(OC)cc23)cc1OC	none
O=C(COC(=O)Cc1cccc(C(F)(F)F)c1)NCc1ccco1	UHRF1 MBD2 ctr 35, MBD2 DNA inh 17 | UHRF1 DNA bind 21 | MBD2 DBD conf inactive
C=C(C)Cn1c(SCC(=O)NN=Cc2c(O)ccc3ccccc23)nnc1-c1ccc(Br)cc1	none (no result: Rin1 Abl inh)
CC1CC(=O)c2cn3c(nc2C1)nc1ccccc13 (configuration not stated)	none
COC(=O)c1ccc(C(=O)OC)c(NC(=S)N2CCCC(CO)C2)c1 (configuration not stated)	MBD2 DNA inh 24.2 | UHRF1 DNA bind inactive | MBD2 DBD conf inactive
COc1cc(N(C)C)ccc1C=c1c2ccccc2n2c1cc(-c1ccccc1)[n+]2C	UHRF1 MBD2 ctr 43, MBD2 DNA inh 27 | UHRF1 DNA bind 62 | MBD2 DBD conf 58
c1ccc2c(c1)c1c(c3ccccc32)CN2CCCC2C1 (configuration not stated)	UHRF1 MBD2 ctr 26.3, MBD2 DNA inh 36.5 | UHRF1 DNA bind 33.8 | MBD2 DBD conf 49.0
CC(C)(C)C(=O)NC1CCN(S(=O)(=O)c2ccccc2F)CC1	MBD2 DNA inh 14.6 | UHRF1 DNA bind inactive | MBD2 DBD conf inactive
O=C(NCc1ccco1)C1Cc2ccccc2CN1C(=O)c1ccco1 (configuration not stated)	none
CCCCN1CCCOc2cc(Br)ccc2S1(=O)=O	none (no result: Rin1 Abl inh)
CC(C)CCn1cnc2c1c(=O)[nH]c(=O)n2Cc1ccccc1	MBD2 DNA inh 90 | UHRF1 DNA bind inactive | MBD2 DBD conf inactive
COC(=O)[C@H](CC(C)C)N(Cc1cn(Cc2ccc(C)cc2)nn1)S(=O)(=O)c1ccccc1Br	MBD2 DNA inh 18.4 (no result: Rin1 Abl inh) | UHRF1 DNA bind inactive | MBD2 DBD conf inactive
COc1ccc2cc([C@H](C)C(=O)OCc3cn(CC(=O)c4ccc(O)cc4)nn3)ccc2c1	MBD2 DNA inh 15.1 | UHRF1 DNA bind inactive | MBD2 DBD conf inactive
CCc1ccccc1Nc1nc(N)nc(COC(=O)c2c(C)noc2C)n1	UHRF1 MBD2 ctr 23.3, MBD2 DNA inh 13.6 | UHRF1 DNA bind inactive | MBD2 DBD conf inactive
COC(=O)CNC(=O)CNC1(C(=O)NCCc2c[nH]c3ccccc23)CCCCC1	none (no result: Rin1 Abl inh)
Cc1ccccc1Cn1cc(CN2[C@H](Cc3ccccc3)COc3cc(Br)ccc3S2(=O)=O)nn1	none (no result: Rin1 Abl inh)
COCCCN1C(=O)[C@H](CC(=O)NCCC(C)C)[C@]2(C(=O)OC)CCCCC=C12	none (no result: Rin1 Abl inh)
CC1=NN(c2cc(Cl)c(S(=O)(=O)O)cc2Cl)C(=O)C1	none
COC(=O)[C@]1(C#N)CC(=O)N(c2ccccc2)[C@@H]1c1ccccc1	none (no result: Rin1 Abl inh)
CCOc1ccc(C2SCC(=O)N2c2c(C)n(C)n(-c3ccccc3)c2=O)cc1 (configuration not stated)	MBD2 DNA inh 16 | UHRF1 DNA bind inactive | MBD2 DBD conf inactive
CCCCCCCCN1C(=O)[C@@H](CC(=O)NCCc2ccccc2OC)C[C@@]2(C(=O)OC)C1=C[C@H](C(C)(C)C)O[C@@H]2C	none (no result: Rin1 Abl inh)
C=CCn1c(C)cc(C(=O)CSc2nc3ccccc3[nH]2)c1C	MBD2 DNA inh 20 | UHRF1 DNA bind inactive | MBD2 DBD conf inactive
O=C(CNS(=O)(=O)c1ccccc1)N1CCN(c2ccccn2)CC1	none (no result: Rin1 Abl inh)
CC[N+](CC)(CC)CCCCOc1ccc2c(c1)C(=O)c1cc(OCCCC[N+](CC)(CC)CC)ccc1-2	UHRF1 MBD2 ctr 31, MBD2 DNA inh 21 | UHRF1 DNA bind 49 | MBD2 DBD conf 32
COc1ccc(N2CCN(CCNS(=O)(=O)c3cccs3)CC2)cc1	none (no result: Rin1 Abl inh)
CSCCCNC(=O)C1CCN(S(=O)(=O)c2ccc3[nH]c(=O)oc3c2)CC1	none (no result: Rin1 Abl inh)
Cc1cc(-c2n[nH]c(=S)n2N=Cc2cccc(OCc3ccccc3)c2)n[nH]1	none (no result: Rin1 Abl inh)
Cc1cc(C)n2nc(-c3ccc(F)cc3)cc2n1	MBD2 DNA inh 27.9 | UHRF1 DNA bind inactive | MBD2 DBD conf inactive
COc1ccccc1N1CCN(C(=O)C(C)CS(=O)(=O)c2ccc3c(c2)NC(=O)CS3)CC1 (configuration not stated)	UHRF1 MBD2 ctr 83, MBD2 DNA inh 77, LEDGF integ inh 57 | UHRF1 DNA bind inactive | MBD2 DBD conf inactive
O=C(Nc1ccc(C(F)(F)F)cc1)OC1CC2CC1[C@H]1CCCCN1C2 (some centres not stated)	none (no result: Rin1 Abl inh)
COc1ccc(C=Nn2c(-c3n[nH]c4c3CCC4)n[nH]c2=S)cc1OCc1ccccc1	none (no result: Rin1 Abl inh)
Cc1nc2ccc(S(=O)(=O)NC(C(=O)NC3CCCC3)C(C)C)cc2s1 (configuration not stated)	none
O=C(COC(=O)c1ccc(O)cc1O)NC1CCCCCC1	MBD2 DNA inh 20 | UHRF1 DNA bind inactive | MBD2 DBD conf inactive
CCOC(=O)N1CCN(C2=C(NS(=O)(=O)c3ccc(Br)cc3)C(=O)c3ccccc3C2=O)CC1	none
Cc1ccc(N(CN2CCCC2=O)C(=O)c2ccccc2)cc1	MBD2 DNA inh 17.1 | UHRF1 DNA bind inactive | MBD2 DBD conf inactive
O=C(O)c1[nH]c2ccccc2c1C(c1ccccc1)c1c(C(=O)O)[nH]c2ccccc12	none

Bioassay records deposited in PubChem by The Scripps Research Institute Molecular Screening Center.
